Experimental data taken from ChEMBL document CHEMBL1142695, “Discovery of functionally selective 7,8,9,10-tetrahydro-7,10-ethano-1,2,4-triazolo[3,4-a]phthalazines as GABA A receptor agonists at the alpha3 subunit” (J Med Chem, 2005).

How the values were obtained:
Assay type in all cases: cell-based
[1] = target: T1, GABA-A receptor; alpha-2/beta-3/gamma-2 (Homo sapiens, UniProt P18507+P28472+P47869); assay: Inhibition of [3H]Ro-151788 binding to recombinant human gamma-aminobutyric acid A receptor alpha-2-beta-3-gamma-2 subtype expressed in L (tk-) cells
T1 sequence (P18507 whole entry): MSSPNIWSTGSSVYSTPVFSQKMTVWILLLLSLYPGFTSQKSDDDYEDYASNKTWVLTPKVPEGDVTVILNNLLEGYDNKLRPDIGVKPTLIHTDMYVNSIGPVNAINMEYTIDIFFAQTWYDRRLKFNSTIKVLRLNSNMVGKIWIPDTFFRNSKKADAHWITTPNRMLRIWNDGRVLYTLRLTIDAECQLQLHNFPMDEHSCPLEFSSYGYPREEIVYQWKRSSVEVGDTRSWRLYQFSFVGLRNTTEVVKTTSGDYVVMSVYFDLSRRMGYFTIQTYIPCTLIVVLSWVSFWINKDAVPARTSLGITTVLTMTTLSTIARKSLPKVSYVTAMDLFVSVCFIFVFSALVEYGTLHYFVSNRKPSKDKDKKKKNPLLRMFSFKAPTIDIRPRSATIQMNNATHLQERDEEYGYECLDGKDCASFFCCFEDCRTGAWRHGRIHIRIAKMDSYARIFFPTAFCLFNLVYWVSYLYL
T1 sequence (P28472 whole entry): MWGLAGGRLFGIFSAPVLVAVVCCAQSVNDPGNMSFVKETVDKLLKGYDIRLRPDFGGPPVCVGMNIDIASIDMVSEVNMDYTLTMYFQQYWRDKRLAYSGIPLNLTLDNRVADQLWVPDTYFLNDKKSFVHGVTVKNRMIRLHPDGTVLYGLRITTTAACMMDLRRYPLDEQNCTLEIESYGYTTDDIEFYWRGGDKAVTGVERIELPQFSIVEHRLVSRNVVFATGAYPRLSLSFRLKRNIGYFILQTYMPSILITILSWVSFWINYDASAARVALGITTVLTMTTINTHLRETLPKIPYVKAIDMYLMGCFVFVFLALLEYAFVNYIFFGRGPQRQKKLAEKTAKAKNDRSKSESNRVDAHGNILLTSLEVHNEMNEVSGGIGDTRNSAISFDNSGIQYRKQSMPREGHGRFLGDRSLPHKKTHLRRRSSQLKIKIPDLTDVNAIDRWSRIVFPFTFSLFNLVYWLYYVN
T1 sequence (P47869 whole entry): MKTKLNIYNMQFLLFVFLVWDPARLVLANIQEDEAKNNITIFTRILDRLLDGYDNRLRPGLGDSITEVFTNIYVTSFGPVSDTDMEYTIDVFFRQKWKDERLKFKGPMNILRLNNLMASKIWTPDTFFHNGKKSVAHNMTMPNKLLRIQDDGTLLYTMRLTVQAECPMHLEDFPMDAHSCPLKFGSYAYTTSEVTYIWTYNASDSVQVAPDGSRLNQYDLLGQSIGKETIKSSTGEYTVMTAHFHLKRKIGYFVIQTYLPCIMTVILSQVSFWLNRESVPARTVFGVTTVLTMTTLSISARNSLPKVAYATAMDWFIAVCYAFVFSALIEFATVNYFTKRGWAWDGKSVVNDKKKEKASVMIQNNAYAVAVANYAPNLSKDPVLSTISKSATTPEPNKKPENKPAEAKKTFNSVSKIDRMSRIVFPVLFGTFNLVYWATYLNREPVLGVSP

[2] = target: T2, GABA-A receptor; alpha-1/beta-3/gamma-2 (Homo sapiens, UniProt P14867+P18507+P28472); assay: Inhibition of [3H]Ro-151788 binding to recombinant human gamma-aminobutyric-acid A receptor alpha-1-beta-3-gamma-2 subtype expressed in L (tk-) cells
T2 sequence (P14867 whole entry): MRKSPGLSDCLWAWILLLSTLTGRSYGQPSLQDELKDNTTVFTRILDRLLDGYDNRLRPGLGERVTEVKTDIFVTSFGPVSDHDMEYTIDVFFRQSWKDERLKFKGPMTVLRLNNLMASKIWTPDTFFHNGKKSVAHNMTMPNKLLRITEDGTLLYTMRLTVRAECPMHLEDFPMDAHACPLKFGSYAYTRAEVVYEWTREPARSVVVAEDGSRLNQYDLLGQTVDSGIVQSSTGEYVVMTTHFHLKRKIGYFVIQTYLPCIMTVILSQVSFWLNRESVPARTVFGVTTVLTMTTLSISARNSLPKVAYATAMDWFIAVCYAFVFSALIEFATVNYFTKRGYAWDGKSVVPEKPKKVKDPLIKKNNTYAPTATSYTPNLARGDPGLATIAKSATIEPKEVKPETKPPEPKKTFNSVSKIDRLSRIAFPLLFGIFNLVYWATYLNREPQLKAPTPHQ
T2 sequence (P18507 whole entry): T1 sequence (P18507 whole entry)
T2 sequence (P28472 whole entry): T1 sequence (P28472 whole entry)

[3] = target: T3, GABA-A receptor; alpha-3/beta-3/gamma-2 (Homo sapiens, UniProt P18507+P28472+P34903); assay: Inhibition of [3H]Ro-151788 binding to recombinant human gamma-aminobutyric-acid A receptor alpha-3-beta-3-gamma-2 subtype expressed in L (tk-) cells
T3 sequence (P18507 whole entry): T1 sequence (P18507 whole entry)
T3 sequence (P28472 whole entry): T1 sequence (P28472 whole entry)
T3 sequence (P34903 whole entry): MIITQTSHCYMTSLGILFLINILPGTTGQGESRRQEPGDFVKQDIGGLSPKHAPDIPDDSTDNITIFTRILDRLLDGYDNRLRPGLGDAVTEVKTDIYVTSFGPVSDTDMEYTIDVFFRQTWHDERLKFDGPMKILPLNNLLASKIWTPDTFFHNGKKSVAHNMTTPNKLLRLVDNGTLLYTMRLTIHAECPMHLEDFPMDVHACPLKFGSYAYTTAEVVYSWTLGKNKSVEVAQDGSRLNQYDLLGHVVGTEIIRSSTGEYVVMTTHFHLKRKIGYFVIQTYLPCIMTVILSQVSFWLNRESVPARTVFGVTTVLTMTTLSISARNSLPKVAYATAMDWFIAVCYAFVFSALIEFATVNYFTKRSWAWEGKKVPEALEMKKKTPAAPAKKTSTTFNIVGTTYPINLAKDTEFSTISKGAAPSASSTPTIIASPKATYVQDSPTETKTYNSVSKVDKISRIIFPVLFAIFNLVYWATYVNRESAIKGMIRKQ

[4] = target: T4, GABA-A receptor; alpha-5/beta-3/gamma-2 (Homo sapiens, UniProt P18507+P28472+P31644); assay: Inhibition of [3H]Ro-151788 binding to recombinant human gamma-aminobutyric-acid A receptor alpha-5-beta-3-gamma-2 subtype expressed in L (tk-) cells
T4 sequence (P18507 whole entry): T1 sequence (P18507 whole entry)
T4 sequence (P28472 whole entry): T1 sequence (P28472 whole entry)
T4 sequence (P31644 whole entry): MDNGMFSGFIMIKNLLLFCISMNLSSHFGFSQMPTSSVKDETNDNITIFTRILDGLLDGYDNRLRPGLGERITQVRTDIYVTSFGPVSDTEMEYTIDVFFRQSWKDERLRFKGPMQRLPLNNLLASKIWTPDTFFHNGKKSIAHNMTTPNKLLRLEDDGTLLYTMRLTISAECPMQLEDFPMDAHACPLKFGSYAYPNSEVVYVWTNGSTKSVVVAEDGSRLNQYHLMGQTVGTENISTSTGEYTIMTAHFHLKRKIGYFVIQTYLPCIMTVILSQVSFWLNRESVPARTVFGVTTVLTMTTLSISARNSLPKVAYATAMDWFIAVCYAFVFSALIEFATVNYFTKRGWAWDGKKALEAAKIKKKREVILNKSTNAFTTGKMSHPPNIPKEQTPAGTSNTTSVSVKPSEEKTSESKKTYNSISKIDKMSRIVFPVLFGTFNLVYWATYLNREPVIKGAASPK

[5] = target: GABA-A receptor; alpha-1/beta-3/gamma-2 (Homo sapiens) (UniProt P14867+P18507+P28472); assay: Efficacy was measured as modulation of the current in response to GABA at hGABA alpha-1-beta-3-gamma-2 receptor expressed in Xenopus oocytes; settings: Oocyte
Procedure, shortened: (§1)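 Two-electrode voltage clamp on Xenopus oocytes expressing each receptor combination. […] Value is percent increase or decrease of the EC20 GABA current.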

[6] = target: GABA-A receptor; alpha-3/beta-3/gamma-2 (Homo sapiens) (UniProt P18507+P28472+P34903); assay: Efficacy was measured as modulation of the current in response to GABA at hGABA alpha-3-beta-3-gamma-2 receptor expressed in Xenopus oocytes; settings: Oocyte; procedure, shortened: as §1

SMILES	Ki [1] [nM]	Ki [2] [nM]	Ki [3] [nM]	Ki [4] [nM]	Efficacy [5] [%]	Efficacy [6] [%]
c1ccc(-c2nnc3c4c(c(OCc5ccncc5)nn23)C2CCC4CC2)cc1	82	140	13	4.7	38	17
Cc1cccnc1COc1nn2c(-c3ccccc3)nnc2c2c1C1CCC2CC1	2	9.8	2.1	0.46	17	7
COCCOc1cccnc1COc1nn2c(-c3ccccc3)nnc2c2c1C1CCC2CC1	9.8	13	3.9	0.5	77	97
CCCn1ncnc1COc1nn2c(-c3ccccc3)nnc2c2c1C1CCC2CC1	2.5	0.9	1.4	0.19	41	78
Cc1ccc(C)c(COc2nn3c(-c4ccccc4)nnc3c3c2C2CCC3CC2)n1	8.7	27	3.6	0.84	–	12
Cn1ccnc1COc1nn2c(-c3ccccc3)nnc2c2c1C1CCC2CC1	7.1	19	4.3	0.45	24	24
CCOc1cccnc1COc1nn2c(-c3ccccc3)nnc2c2c1C1CCC2CC1	2.8	3.9	1.1	0.36	66	46
Cc1ccnc(COc2nn3c(-c4ccccc4)nnc3c3c2C2CCC3CC2)c1C	4	11	1.7	1	–	17
Cn1ncnc1COc1nn2c(-c3ccccc3)nnc2c2c1C1CCC2CC1	5.2	11	2.8	0.39	–	22
N#Cc1cccnc1COc1nn2c(-c3ccccc3)nnc2c2c1C1CCC2CC1	5.9	13	1.7	0.54	–	17
c1ccc(-c2nnc3c4c(c(OCn5cccn5)nn23)C2CCC4CC2)cc1	43	130	19	2.7	76	0
c1ccc(-c2nnc3c4c(c(OCc5cscn5)nn23)C2CCC4CC2)cc1	21	68	10	1.2	33	33
Cc1cnc(COc2nn3c(-c4ccccc4)nnc3c3c2C2CCC3CC2)c(C)c1	3.4	3.4	0.71	0.2	34	-2
CCCc1cccnc1COc1nn2c(-c3ccccc3)nnc2c2c1C1CCC2CC1	9.9	3.5	2.4	3.1	62	52
OCCCCOc1nn2c(-c3ccccc3)nnc2c2c1C1CCC2CC1	34	71	19	8.5	–	20
c1ccc(-c2nnc3c4c(c(OCc5nccc6ccccc56)nn23)C2CCC4CC2)cc1	7.5	29	4.5	0.69	45	14
c1ccc(-c2nnc3c4c(c(OCc5nccs5)nn23)C2CCC4CC2)cc1	35	100	18	2.7	84	27
c1ccc(COc2cccnc2COc2nn3c(-c4ccccc4)nnc3c3c2C2CCC3CC2)cc1	100	160	20	7	178	132
c1ccc(Cn2ccnc2COc2nn3c(-c4ccccc4)nnc3c3c2C2CCC3CC2)cc1	1.7	0.81	2	0.21	73	100
c1ccc(-c2nnc3c4c(c(OCc5ccncn5)nn23)C2CCC4CC2)cc1	8.1	22	3.1	0.555	–	14
CCCn1cnc(COc2nn3c(-c4ccccc4)nnc3c3c2C2CCC3CC2)n1	50	78	40	9	–	83
COc1cccnc1COc1nn2c(-c3ccccc3)nnc2c2c1C1CCC2CC1	9.1	17	2.4	0.65	–	8
Cc1c[nH]c(COc2nn3c(-c4ccccc4)nnc3c3c2C2CCC3CC2)n1	15	85	7.8	0.9	–	28
